Screening results from PubChem BioAssay.
Compounds with a hit are over-represented: about 2.5% of the library has one in this group of screens.
DYRK1A inh: rat Dyrk1A kinase inhibitors, primary screen, biochemical, single point, plate reader. Dual specificity tyrosine-phosphorylation-regulated kinase 1A (Rattus norvegicus), Q63470. inhibition, % at 12.5 µM. 310,000 compounds, 0.43% hits. AID 504441, 2011. ADP-Glo luminescence, NFATc1 peptide
SR-BI DiI-HDL act: activators of SR-BI mediated DiI-HDL uptake, primary screen, ldlA[mSR-BI] CHO cells, DiI fluorescence; activation, % at 12.5 µM; 320,000 compounds, 0.096% hits; 3 h; 100 = double the neutral-control signal;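 active = mean replicate activation of at least 60% and every replicate at or above 60%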
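Material – SR-BI-overexpressing, LDLR-lacking CHO cells · Medium – BSA-supplemented, HEPES-buffered Ham's F12, pH 7.4 · Doses – single concentration · Times – compound with DiI-HDL co-incubation, 3 h at 37 °C · Measured by – bottom-read fluorescence, 550/595 nm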
NSD2 HMT inh: NSD2 histone methyltransferase inhibitors, primary screen, biochemical, AlphaScreen, single concentration, set 2; NSD2 peptide methylation, 120 min; inhibition, % at 12.5 µM; 310,000 compounds, 0.54% hits; AID 743445, 2014
Target sequence (O96028 whole entry, looked up): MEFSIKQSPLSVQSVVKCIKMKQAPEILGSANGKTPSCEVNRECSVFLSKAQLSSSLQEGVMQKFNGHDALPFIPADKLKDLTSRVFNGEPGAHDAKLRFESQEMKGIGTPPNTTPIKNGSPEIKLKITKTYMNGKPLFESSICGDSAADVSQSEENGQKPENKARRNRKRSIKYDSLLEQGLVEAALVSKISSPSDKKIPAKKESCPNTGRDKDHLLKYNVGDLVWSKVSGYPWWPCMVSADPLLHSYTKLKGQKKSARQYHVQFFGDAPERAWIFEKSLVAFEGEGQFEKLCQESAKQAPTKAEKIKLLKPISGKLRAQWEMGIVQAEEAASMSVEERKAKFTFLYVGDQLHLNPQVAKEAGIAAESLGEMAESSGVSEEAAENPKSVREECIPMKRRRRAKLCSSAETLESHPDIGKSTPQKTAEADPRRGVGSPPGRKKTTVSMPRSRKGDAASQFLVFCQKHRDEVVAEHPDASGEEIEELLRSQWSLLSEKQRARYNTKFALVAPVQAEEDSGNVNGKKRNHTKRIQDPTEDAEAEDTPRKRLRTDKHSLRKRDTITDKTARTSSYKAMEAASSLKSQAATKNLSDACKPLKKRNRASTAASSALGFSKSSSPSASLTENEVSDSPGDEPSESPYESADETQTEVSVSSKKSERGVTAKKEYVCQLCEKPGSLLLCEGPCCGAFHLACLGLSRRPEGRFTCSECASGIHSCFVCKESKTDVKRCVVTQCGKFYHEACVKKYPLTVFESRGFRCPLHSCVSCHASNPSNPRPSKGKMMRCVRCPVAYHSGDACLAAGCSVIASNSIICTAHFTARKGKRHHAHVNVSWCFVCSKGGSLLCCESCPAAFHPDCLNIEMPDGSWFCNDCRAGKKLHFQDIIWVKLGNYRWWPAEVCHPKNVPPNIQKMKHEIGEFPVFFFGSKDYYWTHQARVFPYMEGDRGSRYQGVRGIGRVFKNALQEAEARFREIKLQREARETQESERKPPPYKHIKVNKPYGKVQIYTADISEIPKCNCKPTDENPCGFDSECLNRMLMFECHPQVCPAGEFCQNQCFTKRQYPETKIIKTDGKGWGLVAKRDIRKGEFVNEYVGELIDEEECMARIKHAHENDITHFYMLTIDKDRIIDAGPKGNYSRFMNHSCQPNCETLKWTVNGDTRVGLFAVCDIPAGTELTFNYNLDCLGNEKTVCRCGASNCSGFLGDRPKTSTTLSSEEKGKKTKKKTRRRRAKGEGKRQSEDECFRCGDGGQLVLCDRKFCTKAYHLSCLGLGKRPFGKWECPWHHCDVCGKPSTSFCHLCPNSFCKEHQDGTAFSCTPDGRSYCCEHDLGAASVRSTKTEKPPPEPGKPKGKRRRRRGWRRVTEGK
dFosB act: activators of delta FosB homodimer, primary screen, biochemical, fluorescence polarization, TAMRA-CDK5 oligo, single point; AID 493131, 2011; activation, % at 25 µM; 340,000 compounds, 0.99% hits; purified delta FosB; percent of positive-control signal above neutral wells;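 active = mean activation above about 17%, with every replicate also reaching it, limit read from the data, passing the limit was not always enough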
SR-BI HDL uptake: inhibitors of SR-BI mediated HDL lipid uptake, primary screen, ldlA[mSR-BI] cells, fluorescence, single point; Scavenger receptor class B member 1 (Mus musculus), Q61009; ldlA[mSR-BI] CHO cells, DiI-HDL uptake fluorescence, 3 h; inhibition, % at 12.5 µM; AID 488896, 2010; 320,000 compounds, 0.96% hits;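 active = mean replicate inhibition of at least 70% and a set share of replicates each scoring 70 or more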
CDK5 p35 inh: inhibitors of human CDK5/p35 kinase, primary screen, biochemical, single concentration. Cyclin-dependent kinase 5 (Homo sapiens) + Cyclin-dependent kinase 5 activator 1 (Homo …. 330,000 compounds, 0.01% hits. Recombinant CDK5/p35, ADP-Glo luminescence, 60 min. inhibition, % at 10 µM;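 active = highest replicate inhibition of at least 50% and at least 75% of replicates reaching 50%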
DiI quencher: quenches DiI-HDL fluorescence, an SR-BI assay artifact; shares compounds with SR-BI HDL uptake; cell-free DiI-HDL fluorescence quenching, 30 min; AC50, µM (top dose mostly 35 µM); 470 compounds, 20% hits; AID 540326;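 active = quenching, a falling signal, with AC50 below a set limit tied to the top valid dose, actives reach about 32 µM in these data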
Of the large screens only hits and unclear results are named; the others gave an inactive call (follow-up assays come after a bar, where shown). Cut-off read from the data, not from the text of the source, unless noted: active = inhibition above about 50%; inactive = the rest.

O=c1cccc2n1CC1CC2CN(S(=O)(=O)c2cc(Cl)ccc2Cl)C1 (configuration not stated)	none | DiI quencher inactive
O=c1ccc2cc(O[C@@H]3O[C@H](CO)[C@@H](O)[C@H](O)[C@H]3O)c(O)cc2o1	none (no result: NSD2 HMT inh)
CCN(CC)CCNC(=O)c1c(O)c2ccccc2n(Cc2ccccc2)c1=O	none
CCC(C#N)(CC)P(=S)(c1ccccc1)c1ccccc1	SR-BI DiI-HDL act 63.2
CCCn1c(C)c(C(=O)c2cccc3ccccc23)c2ccccc21	SR-BI HDL uptake 82.3 (no result: NSD2 HMT inh)
CC(C)OCCCNC(=O)c1c(N)n(CC2CCCO2)c2nc3ccccc3nc12 (configuration not stated)	NSD2 HMT inh 98.5 (no result: DYRK1A inh)
NC(N)=Nc1ccc2[nH]c3c(c2c1)C[C@@]1(O)[C@H]2Cc4ccc(O)c5c4[C@@]1(CCN2CC1CC1)[C@H]3O5	dFosB act 40.6 (no result: NSD2 HMT inh)
Cc1ccc(C2=NCC(=O)N(CC(=O)N3CCCCC3)c3sc(C)c(C)c32)cc1	SR-BI HDL uptake 87.9
O=C(NN=Cc1ccc(N(CCCl)CCCl)cc1Cl)c1cccnc1	SR-BI HDL uptake 80.2 (no result: DYRK1A inh)
COc1ccccc1N1CCN(Cc2cnc(-c3ccccc3)[nH]2)CC1	none
CCCCCn1c(=O)c(C(=O)Nc2ccccc2Cl)c(O)c2ccccc21	SR-BI HDL uptake 92.8 (no result: DYRK1A inh, NSD2 HMT inh)
CCCCCn1c(=O)c(C(=O)NCCc2ccccc2)c(O)c2ccccc21	SR-BI HDL uptake 74.9
O=C1NC(=O)N(c2cccc(Cl)c2)C(=O)/C1=C\c1ccc(Sc2nc3ccccc3[nH]2)o1	NSD2 HMT inh 70.6, dFosB act 48.9
O=C(NN=Cc1ccc(N(CCCl)CCCl)cc1)c1cc(=O)[nH]c(=O)[nH]1	none (no result: DYRK1A inh)
O=c1[nH]c(=S)n(-c2ccccc2F)c(O)c1C=NCCN1CCNCC1	none
COc1cc2c(cc1OC)-c1c(OC)c(OC)cc3c1C(C2)N(C)CC3 (configuration not stated)	SR-BI HDL uptake 76.5 (no result: NSD2 HMT inh)
O=C1NC(=O)N(c2ccccc2F)C(=O)/C1=C/c1ccc(Sc2nc3ccccc3[nH]2)o1	NSD2 HMT inh 87.0, dFosB act 26.7 (no result: DYRK1A inh)
O=c1nc(/C=C/c2ccc(Cl)cc2Cl)cc(C(F)(F)F)[nH]1	none
CCCNC(=O)c1c(N)n(CC2CCCO2)c2nc3ccccc3nc12 (configuration not stated)	none (no result: NSD2 HMT inh)
CC[n+]1c(-c2ccccc2)c2cc(N)ccc2c2ccc(N)cc21	NSD2 HMT inh 177.6
CC(CC(C#N)(c1ccccc1)c1ccccc1)N(C)C (configuration not stated)	none (no result: NSD2 HMT inh)
COc1ccc(CC2c3cc(OC)c(OC)cc3CCN2C)cc1O (configuration not stated)	none (no result: NSD2 HMT inh)
CC12CCC3C(CC=C4CC(O)CCC43C)C1CC(=CN1CCOCC1)C2=O (configuration not stated)	none
CCCNC(=O)N1[C@H]2CC[C@@H]1C(C(=O)OC)=C(c1ccc3ccccc3c1)C2	none (no result: NSD2 HMT inh)
C=CCN1CCc2cccc3c2[C@H]1Cc1ccc(O)c(O)c1-3	none (no result: DYRK1A inh)
CCn1nc(-c2cccs2)nc2c(=O)n(C)c(=O)nc1-2	DYRK1A inh 62.6 (no result: NSD2 HMT inh)
N#Cc1ccc(Nc2nc(-c3ccc(O)cc3O)cs2)cc1C(F)(F)F	SR-BI HDL uptake 102.7 (no result: DYRK1A inh, NSD2 HMT inh) | DiI quencher 4.34µM
Cc1ccc(CC(=O)N2CCN(C)CC2)cc1	none
Cc1cc(N(CCCl)CCCl)ccc1C=NNC(=O)c1cccnc1	SR-BI HDL uptake 88.8
CN=C1CN=C(c2ccc[nH]2)c2cc(Cl)ccc2N1	none (no result: DYRK1A inh, SR-BI DiI-HDL act, dFosB act, SR-BI HDL uptake, CDK5 p35 inh)
CN(C)c1ccc(NC(=O)CN2C(=O)CN=C(c3ccccc3)c3ccccc32)cc1	SR-BI HDL uptake 82.7
